According to ChEMBL document CHEMBL1687729, “Intracellular activity of antibiotics in a model of human THP-1 macrophages infected by a Staphylococcus aureus small-colony variant strain isolated from a cystic fibrosis patient: pharmacodynamic evaluation and comparison with isogenic normal-phenotype and revertant strains” (Antimicrob Agents Chemother, 2009):
Converted amounts (≈) assume the structure as drawn. The source made the active and inactive calls. The rule behind the calls is not given here.

Tests used:
[1] = system: Staphylococcus aureus; assay: Antibacterial activity against normal phenotype Staphylococcus aureus in cation-adjusted MH 2 broth at pH 5.5 after 24 hrs by broth microdilution method; type: functional
Summary of the method: (§1)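 MIC by CLSI broth microdilution in cation-adjusted MH II broth adjusted to pH 5.5. Readings were taken at 48 h for the SCV and at 24 h for the normal-phenotype strain.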

[2] = (§2) Cmax in human plasma; type: ADME, organism-based; conditions: plasma
[3] = (§3) Fraction unbound in human plasma
[4] = system: Staphylococcus aureus; assay: Antibacterial activity against Staphylococcus aureus SCV isolated from cystic fibrosis patient at pH 7.4 after 48 hrs by broth microdilution method in absence of thymidine; type: functional
Summary of the method: (§4)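 MIC by CLSI broth microdilution in cation-adjusted MH II broth. For oritavancin, 0.002% polysorbate-80 was added and non-tissue-culture-treated plates were used to limit binding to plastic. Plates were read at 24 h for normal and revertant strains and at 48 h for the SCV. Where stated, the SCV was tested with 100 mg/liter thymidine. Growth was aerobic.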

[5] = system: Staphylococcus aureus; assay: Antibacterial activity against normal phenotype Staphylococcus aureus at pH 7.4 after 24 hrs by broth microdilution method
[6] = system: Staphylococcus aureus; assay: Antibacterial activity against revertant Staphylococcus aureus at pH 7.4 after 24 hrs by broth microdilution method
[7] = system: Staphylococcus aureus; assay: Antibacterial activity against Staphylococcus aureus SCV isolated from cystic fibrosis patient infected in human THP-1 cells assessed as log reduction of intracellular CFU level after 24 hrs in presence of thymidine; type: functional, organism-based
Summary of the method: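 SCV-infected THP-1 macrophages are exposed 24 h after phagocytosis to antibiotic, with 100 mg/liter thymidine added to the culture medium together with the drug. Read-out is change in log CFU per mg cell protein from the initial inoculum. Data are means ± SD, n = 3; significance by ANOVA with Tukey's test.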

[8] = system: Staphylococcus aureus; assay: Antibacterial activity against Staphylococcus aureus SCV isolated from cystic fibrosis patient at pH 7.4 after 48 hrs by broth microdilution method in presence of thymidine; type: functional; summary of the method: as §4
[9] = system: Staphylococcus aureus; assay: Antibacterial activity against Staphylococcus aureus SCV isolated from cystic fibrosis patient in cation-adjusted MH 2 broth at pH 5.5 after 48 hrs by broth microdilution method; type: functional; summary of the method: as §1
[10] = system: Staphylococcus aureus; assay: Antibacterial activity against Staphylococcus aureus SCV isolated from cystic fibrosis patient in cation-adjusted MH 2 broth assessed as log reduction of extracellular CFU after 5 hrs; type: functional
Summary of the method: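 Broth exposure to total drug levels mimicking human serum Cmax, same concentrations as the intracellular assay, for 5 or 24 h. Medium is CA-MH broth, with 0.002% polysorbate-80 when oritavancin is tested. Samples are plated on brain heart infusion agar and incubated 48 h before SCV colonies are counted. Read-out is Δlog CFU/ml from the initial inoculum.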

[11] = system: Staphylococcus aureus; assay: Antibacterial activity against normal phenotype Staphylococcus aureus in infected in human THP-1 cells assessed as log reduction of extracellular CFU level after 24 hrs; type: functional, organism-based
[12] = system: Staphylococcus aureus; assay: Antibacterial activity against revertant Staphylococcus aureus infected in human THP-1 cells assessed as log reduction of extracellular CFU level after 24 hrs; type: functional, organism-based
[13] = system: Staphylococcus aureus; assay: Antibacterial activity against Staphylococcus aureus SCV isolated from cystic fibrosis patient infected in human THP-1 cells assessed as log reduction of intracellular CFU after 72 hrs; type: functional
Summary of the method: (§5)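 THP-1 macrophages are infected with the SCV strain, then extracellular bacteria are eliminated after phagocytosis. Drug is added at total concentrations mimicking human serum Cmax for 5, 24 or 72 h. Lysates are plated on brain heart infusion agar and counted after 48 h. Read-out is Δlog CFU/mg cell protein from the postphagocytosis inoculum; no drug-free control is run at 72 h.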

[14] = system: Staphylococcus aureus; assay: Antibacterial activity against Staphylococcus aureus SCV isolated from cystic fibrosis patient infected in human THP-1 cells assessed as log reduction of intracellular CFU after 5 hrs; type: functional; summary of the method: as §5
[15] = system: Staphylococcus aureus; assay: Antibacterial activity against Staphylococcus aureus SCV isolated from cystic fibrosis patient infected in human THP-1 cells assessed as log reduction of intracellular CFU after 24 hrs; type: functional
[16] = system: Plasma; assay: as §2; type: ADME, organism-based; conditions: in vivo
[17] = system: Plasma; assay: as §3

Compound	MIC [1]	Cmax [2]	fraction unbound [3]	MIC [4]	MIC [5]	MIC [6]	Activity [7]	MIC [8]	MIC [9]	log10cfu [10]	Activity [11]	Activity [12]	log10cfu [13]	log10cfu [14]	log10cfu [15]	Cmax [16]	Fu [17]
CCCCCCCCCC(=O)N[C@@H](Cc1c[nH]c2ccccc12)C(=O)N[C@H](CC(N)=O)C(=O)N[C@@H](CC(=O)O)C(=O)N[C@@H]1C(=O)NCC(=O)N[C@@H](CCCN)C(=O)N[C@@H](CC(=O)O)C(=O)N[C@H](C)C(=O)N[C@@H](CC(=O)O)C(=O)NCC(=O)N[C@H](CO)C(=O)N[C@@H]([C@H](C)CC(=O)O)C(=O)N[C@@H](CC(=O)c2ccccc2N)C(=O)O[C@@H]1C	0.125 µg/mL (≈ 0.0771 µM)	57000 ng/mL	0.1	0.125 µg/mL (≈ 0.0771 µM)	0.125 µg/mL (≈ 0.0771 µM)	0.25 µg/mL (≈ 0.154 µM)	Active	0.25 µg/mL	0.25 µg/mL (≈ 0.154 µM)	–	–	–	–	–	–	–	–
CCC[C@@H]1C[C@@H](C(=O)N[C@@H]([C@H]2O[C@H](SC)[C@H](O)[C@@H](O)[C@H]2O)[C@H](C)Cl)N(C)C1 [CLINDAMYCIN]	1 µg/mL (≈ 2.35 µM)	4000 ng/mL	0.1	0.125 µg/mL (≈ 0.294 µM)	0.125 µg/mL (≈ 0.294 µM)	0.125 µg/mL (≈ 0.294 µM)	Active	0.125 µg/mL	1 µg/mL (≈ 2.35 µM)	2	–	–	–	–	–	–	–
CC(=O)O[C@H]1C[C@@]2(C)[C@@H](C[C@@H](O)[C@H]3[C@@]4(C)CC[C@@H](O)[C@@H](C)[C@@H]4CC[C@@]32C)/C1=C(\CCC=C(C)C)C(=O)O [FUSIDIC ACID]	0.125 µg/mL (≈ 0.242 µM)	30000 ng/mL	0.05	0.03 µg/mL (≈ 0.0581 µM)	0.125 µg/mL (≈ 0.242 µM)	0.06 µg/mL (≈ 0.116 µM)	Active	0.03 µg/mL	0.03 µg/mL (≈ 0.0581 µM)	1	Active	Active	–	–	–	–	–
CC(=O)NC[C@H]1CN(c2ccc(N3CCOCC3)c(F)c2)C(=O)O1 [LINEZOLID]	–	16000 ng/mL	0.31	–	–	–	Active	–	–	1	–	–	–	–	–	–	–
COc1c(N2C[C@@H]3CCCN[C@@H]3C2)c(F)cc2c(=O)c(C(=O)O)cn(C3CC3)c12 [MOXIFLOXACIN]	2 µg/mL (≈ 4.98 µM)	4000 ng/mL	–	0.125 µg/mL (≈ 0.311 µM)	0.25 µg/mL (≈ 0.623 µM)	0.125 µg/mL (≈ 0.311 µM)	Active	0.125 µg/mL	2 µg/mL (≈ 4.98 µM)	–	–	–	1	1	–	–	–
CN[C@H](CC(C)C)C(=O)N[C@H]1C(=O)N[C@@H](CC(N)=O)C(=O)N[C@H]2C(=O)N[C@H]3C(=O)N[C@H](C(=O)N[C@H](C(=O)O)c4cc(O)cc(O)c4-c4cc3ccc4O)[C@H](O[C@H]3C[C@](C)(N)[C@@H](O)[C@H](C)O3)c3ccc(c(Cl)c3)Oc3cc2cc(c3O[C@@H]2O[C@H](CO)[C@@H](O)[C@H](O)[C@H]2O[C@H]2C[C@](C)(NCc3ccc(-c4ccc(Cl)cc4)cc3)[C@@H](O)[C@H](C)O2)Oc2ccc(cc2Cl)[C@H]1O [ORITAVANCIN]	0.03 µg/mL (≈ 0.0167 µM)	25000 ng/mL	0.12	0.015 µg/mL (≈ 0.00837 µM)	0.03 µg/mL (≈ 0.0167 µM)	0.015 µg/mL (≈ 0.00837 µM)	Active	0.015 µg/mL	0.125 µg/mL (≈ 0.0697 µM)	–	–	–	1	1	2.5	–	–
Cc1onc(-c2ccccc2)c1C(=O)N[C@@H]1C(=O)N2[C@@H]1SC(C)(C)[C@@H]2C(=O)O [OXACILLIN]	0.03 µg/mL (≈ 0.0747 µM)	64000 ng/mL	0.07	0.125 µg/mL (≈ 0.311 µM)	0.5 µg/mL (≈ 1.25 µM)	0.25 µg/mL (≈ 0.623 µM)	Active	0.25 µg/mL	0.015 µg/mL (≈ 0.0374 µM)	–	Active	Active	–	–	–	–	–
CO[C@H]1/C=C/O[C@@]2(C)Oc3c(C)c(O)c4c(O)c(c(/C=N/N5CCN(C)CC5)c(O)c4c3C2=O)NC(=O)/C(C)=C\C=C\[C@H](C)[C@H](O)[C@@H](C)[C@@H](O)[C@@H](C)[C@H](OC(C)=O)[C@@H]1C [RIFAMPIN]	0.0002 µg/mL (≈ 0.000243 µM)	18000 ng/mL	0.15	0.0005 µg/mL (≈ 0.000608 µM)	0.002 µg/mL (≈ 0.00243 µM)	0.0005 µg/mL (≈ 0.000608 µM)	Active	0.002 µg/mL	0.0005 µg/mL (≈ 0.000608 µM)	–	–	–	2	1	–	–	–
CCCCCCCCCCNCCN[C@@]1(C)C[C@H](O[C@H]2[C@H](Oc3c4cc5cc3Oc3ccc(cc3Cl)[C@@H](O)[C@@H](NC(=O)[C@@H](CC(C)C)NC)C(=O)N[C@@H](CC(N)=O)C(=O)N[C@H]5C(=O)N[C@H]3C(=O)N[C@H](C(=O)N[C@H](C(=O)O)c5cc(O)c(CNCP(=O)(O)O)c(O)c5-c5cc3ccc5O)[C@H](O)c3ccc(c(Cl)c3)O4)O[C@H](CO)[C@@H](O)[C@@H]2O)O[C@@H](C)[C@H]1O [TELAVANCIN]	0.125 µg/mL (≈ 0.0712 µM)	90000 ng/mL	0.07	0.125 µg/mL (≈ 0.0712 µM)	0.125 µg/mL (≈ 0.0712 µM)	0.125 µg/mL (≈ 0.0712 µM)	Active	0.125 µg/mL	0.125 µg/mL (≈ 0.0712 µM)	–	–	–	–	–	–	–	–
CN(C)c1cc(NC(=O)CNC(C)(C)C)c(O)c2c1C[C@H]1C[C@H]3[C@H](N(C)C)C(O)=C(C(N)=O)C(=O)[C@@]3(O)C(O)=C1C2=O [TIGECYCLINE]	0.125 µg/mL (≈ 0.213 µM)	1000 ng/mL	0.2	0.125 µg/mL (≈ 0.213 µM)	0.125 µg/mL (≈ 0.213 µM)	0.125 µg/mL (≈ 0.213 µM)	Active	0.125 µg/mL	0.125 µg/mL (≈ 0.213 µM)	1	–	–	–	–	–	–	–
CN[C@H](CC(C)C)C(=O)N[C@H]1C(=O)N[C@@H](CC(N)=O)C(=O)N[C@H]2C(=O)N[C@H]3C(=O)N[C@H](C(=O)N[C@H](C(=O)O)c4cc(O)cc(O)c4-c4cc3ccc4O)[C@H](O)c3ccc(c(Cl)c3)Oc3cc2cc(c3O[C@@H]2O[C@H](CO)[C@@H](O)[C@H](O)[C@H]2O[C@H]2C[C@](C)(N)[C@H](O)[C@H](C)O2)Oc2ccc(cc2Cl)[C@H]1O [VANCOMYCIN]	–	50000 ng/mL	0.5	–	–	–	Active	–	–	–	Active	Active	–	–	–	–	–
GENTAMICIN [listing 1 of 2 here]	–	–	–	–	–	–	–	–	–	–	–	–	–	–	–	18000 ng/mL	100%
GENTAMICIN [listing 2 of 2 here]	8 µg/mL	–	–	0.125 µg/mL	–	–	Active	0.125 µg/mL	4 µg/mL	–	–	–	–	–	–	–	–
